Measured values: ChEMBL document CHEMBL4219166, “Evaluation of analogues of furan-amidines as inhibitors of NQO2” (Bioorg Med Chem Lett, 2018)
pIC50: −log10 of the molar value. The source made the active and inactive calls. The rule behind the calls is not given here.

Columns and labels:
[1] = target: T1, Ribosyldihydronicotinamide dehydrogenase [quinone] (Homo sapiens) (UniProt P16083); test: Inhibition of recombinant human NQO2 assessed as change in rate of decolouration of DCPIP at 10 uM measured over 1 min by spectrophotometric method
T1 sequence (whole entry): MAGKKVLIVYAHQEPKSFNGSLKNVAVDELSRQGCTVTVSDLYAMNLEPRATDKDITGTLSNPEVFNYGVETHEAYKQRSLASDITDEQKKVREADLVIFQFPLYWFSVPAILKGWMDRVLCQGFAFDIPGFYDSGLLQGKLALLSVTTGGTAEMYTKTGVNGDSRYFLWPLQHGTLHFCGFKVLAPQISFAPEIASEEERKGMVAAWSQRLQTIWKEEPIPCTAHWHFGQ
Outline: (§1)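 The NQO2 enzymatic activity was followed spectrophotometrically as the decolouration of the blue redox dye 2,6-dichlorophenolindophenol (DCPIP) at pH 7.4.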

Plasmodium falciparum = test: Antimalarial activity against Plasmodium falciparum 3D7 asexual cultures grown under 5% haematocrit assessed as decrease in parasite DNA level by flow cytometry; assay type: functional, organism-based
[2] = target: T2, Ribosyldihydronicotinamide dehydrogenase [quinone] (Homo sapiens, UniProt P16083); test: Inhibition of recombinant human NQO2 assessed as change in rate of decolouration of DCPIP measured over 1 min by spectrophotometric method; outline: as §1
T2 sequence (P16083 whole entry): T1 sequence (whole entry)

SMILES | inhibition [1] | pIC50 (Plasmodium falciparum) | pIC50 [2]
Cn1cc(-c2ccccc2)nc1-c1ccc(C(=N)N)cc1 | inactive |  | 
N=C(N)c1ccc(-c2ccc(-c3ccccc3)o2)cc1 |  | 5.82 | 
N=C(NO)c1ccc(-c2ccc(-c3ccccc3)o2)cc1 | inactive |  | 
N=C(N)c1ccc(-c2ccc(-c3ccc(C(=N)N)cc3)o2)cc1 [FURAMIDINE] |  | 9.30 | 
Cc1oc(-c2ccc(C(=N)N)cc2)cc1-c1ccccc1 | inactive |  | 
CC(=N)Nc1ccc(-c2ccc(-c3ccccc3)s2)cc1 | inactive | 6.01 | 
N=C(N)c1ccc(-c2ccc(-c3ccccc3)s2)cc1 |  | 4.72 | 6.11
CC(=O)Nc1ccc(-c2ccc(-c3ccccc3)o2)cc1 | inactive |  | 
N=C(N)c1ccc(-c2nc(-c3ccccc3)c[nH]2)cc1 |  | 5.28 | 5.95
CC(=N)Nc1ccc(-c2ccc(-c3ccccc3)o2)cc1 | inactive | 6.11 | 
CC(=O)Nc1cccc(-c2ccc(-c3ccccc3)o2)c1 |  |  | 5.94
CC(=O)Nc1cccc(-c2ccc(-c3ccccc3)s2)c1 |  |  | 5.70
COC(=N)c1ccc(-c2ccc(-c3ccccc3)o2)cc1 | inactive |  | 
